Assay results taken from ChEMBL document CHEMBL4402517, “Rational modification of Mannich base-type derivatives as novel antichagasic compounds: Synthesis, in vitro and in vivo evaluation” (Bioorg Med Chem, 2019).

Key:
Trypanosoma cruzi [1] = assay: Antitrypanosomal activity against bloodstream trypomastigote stage of Trypanosoma cruzi MHOM/Pe/2011/Arequipa; DTU 5 isolated from parasite infected BALB/c Albino mouse cardiac cells after 24 hrs by Neubauer chamber based cell counting method; assay type: functional, organism-based; conditions: DTU 5, 24 h
In short: (§1)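 Bloodstream trypomastigotes were taken by cardiac puncture from infected BALB/c mice and diluted in RPMI + 10% heat-inactivated FBS. At 2 × 10^6/mL they were exposed to 3.1–50.0 µM (lower where needed) for 24 h at 37 °C, 5% CO2, and counted in a Neubauer chamber. Triplicates, at least three experiments; IC50 by nonlinear regression.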

Trypanosoma cruzi [2] = assay: Antitrypanosomal activity against bloodstream trypomastigote stage of Trypanosoma cruzi IRHOD/CO/2008/SN3;DTU 1 isolated from parasite infected BALB/c Albino mouse cardiac cells after 24 hrs by Neubauer chamber based cell counting method; assay type: functional, organism-based; conditions: IRHOD/CO/2008/SN3;DTU 1, 24 h; in short: as §1
Trypanosoma cruzi [3] = assay: Antitrypanosomal activity against Trypanosoma cruzi TINF/CH/1956/Tulahuen;DTU 6 epimastigotes measured after 72 hrs by Neubauer hemocytometer; assay type: functional, organism-based; conditions: TINF/CH/1956/Tulahuen;DTU 6, 72 h
Trypanosoma cruzi [4] = assay: Antitrypanosomal activity against Trypanosoma cruzi IRHOD/CO/2008/SN3;DTU 1 amastigote forms measured after 72 hrs by Giemsa staining based assay; assay type: functional, organism-based; conditions: IRHOD/CO/2008/SN3;DTU 1, 72 h
In short: (§2)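 Vero cells (1 × 10^4/well, on coverslips) left to adhere 24 h at 37 °C, 5% CO2, then infected with trypomastigotes at MOI 10:1 for 24 h. Free parasites were removed by three PBS washes. Compounds at 3.1, 6.25, 12.5, 25 and 50 µM were incubated 72 h, and amastigotes were counted after Giemsa staining. Triplicates, two separate experiments; IC50 by nonlinear regression.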

Trypanosoma cruzi [5] = assay: Trypanocidal activity against Trypanosoma cruzi trypomastigote form infected in African green monkey Vero cells measured after 48 hrs by resazurin dye based assay; assay type: functional, organism-based
Trypanosoma cruzi [6] = assay: Trypanocidal activity against Trypanosoma cruzi trypomastigote form infected in African green monkey Vero cells assessed as ratio of infected cells at 50 uM measured after 72 hrs by Giemsa staining based assay relative to control; assay type: functional
In short: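 Vero cells (1 × 10^4/well, on coverslips) were infected with trypomastigotes at MOI 10:1 for 24 h and washed three times with PBS. They were treated at 3.1, 6.25, 12.5, 25 and 50 µM for 72 h at 37 °C in 5% CO2. Infected cells were counted after Giemsa staining. Triplicates, two separate determinations.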

[7] = Selectivity index, ratio of IC50 for African green monkey Vero cells to IC50 for Trypanosoma cruzi IRHOD/CO/2008/SN3;DTU 1 trypomastigote forms; assay type: toxicity; conditions: read-out: Selectivity Index
In short: (§3)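 Bloodstream trypomastigotes were taken from BALB/c mice by cardiac puncture and diluted in RPMI with 10% FBS at 2 × 10^6/mL. They were incubated with 3.1–50.0 µM for 24 h at 37 °C in 5% CO2 and counted in a Neubauer chamber. Triplicate, at least three experiments; nonlinear regression.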

[8] = Selectivity index, ratio of IC50 for African green monkey Vero cells to IC50 for Trypanosoma cruzi IRHOD/CO/2008/SN3;DTU 1; assay type: toxicity; conditions: read-out: Selectivity Index
In short: (§4)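 SI = Vero IC50 / epimastigote IC50. Vero cells were grown in RPMI-1640 with 10% FBS, seeded at 0.8 × 10^4 cells/well, exposed to 10.0–200.0 µM for 72 h, then given MTT for 4 h. Epimastigotes were grown in MTL with 10% FBS at 28 °C, 5 × 10^5/mL, exposed to 6.3–50 µM for 48 h, then resazurin for 24 h (570/600 nm). IC50s came from nonlinear regression.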

[9] = Selectivity index, ratio of IC50 for African green monkey Vero cells to IC50 for Trypanosoma cruzi TINF/CH/1956/Tulahuen;DTU 6 amastigote forms; assay type: toxicity; conditions: read-out: Selectivity Index
In short: (§5)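 Vero cells (1 × 10^4/well) were infected with trypomastigotes at MOI 10:1 for 24 h and washed with PBS. They were then exposed to 3.1–50 µM for 72 h at 37 °C in 5% CO2, and amastigotes were counted after Giemsa staining. Triplicates in two determinations; nonlinear regression.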

[10] = Selectivity index, ratio of IC50 for African green monkey Vero cells to IC50 for Trypanosoma cruzi TINF/CH/1956/Tulahuen;DTU 6; assay type: toxicity; conditions: read-out: Selectivity Index; in short: as §4
Trypanosoma cruzi [11] = assay: Antitrypanosomal activity against Trypanosoma cruzi IRHOD/CO/2008/SN3;DTU 1 epimastigotes measured after 72 hrs by Neubauer hemocytometer; assay type: functional, organism-based; conditions: IRHOD/CO/2008/SN3;DTU 1, 72 h
[12] = Selectivity index, ratio of IC50 for African green monkey Vero cells to IC50 for Trypanosoma cruzi MHOM/Pe/2011/Arequipa; DTU 5 trypomastigote forms; assay type: toxicity; conditions: read-out: Selectivity Index; in short: as §3
Trypanosoma cruzi [13] = assay: Trypanocidal activity against Trypanosoma cruzi TINF/CH/1956/Tulahuen;DTU 6 trypomastigote forms infected in BALB/c albino mouse measured after 24 hrs by Neubauer chamber method; conditions: TINF/CH/1956/Tulahuen;DTU 6, 24 h
Trypanosoma cruzi [14] = assay: Antitrypanosomal activity against Trypanosoma cruzi MHOM/Pe/2011/Arequipa;DTU 5 epimastigotes measured after 72 hrs by Neubauer hemocytometer; assay type: functional, organism-based; conditions: MHOM/Pe/2011/Arequipa;DTU 5, 72 h
Trypanosoma cruzi [15] = assay: Antitrypanosomal activity against Trypanosoma cruzi MHOM/Pe/2011/Arequipa;DTU 5 amastigote forms measured after 72 hrs by Giemsa staining based assay; assay type: functional, organism-based; conditions: MHOM/Pe/2011/Arequipa;DTU 5, 72 h; in short: as §2
Trypanosoma cruzi [16] = assay: Antitrypanosomal activity against Trypanosoma cruzi TINF/CH/1956/Tulahuen;DTU 6 amastigote forms measured after 72 hrs by Giemsa staining based assay; assay type: functional, organism-based; conditions: TINF/CH/1956/Tulahuen;DTU 6, 72 h; in short: as §2
Vero = assay: Cytotoxicity against African green monkey Vero cells measured after 72 hrs by MTT assay; assay type: cell-based; conditions: Chlorocebus sabaeus
In short: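 Log-phase Vero cells (0.8 × 10^4/well) in RPMI-1640 + 10% heat-inactivated FBS at 37 °C, 5% CO2 were exposed 72 h to serial dilutions (10.0–200.0 µM; stocks in DMSO). MTT was then added for 4 h and absorbance read. Quadruplicates, three experiments; IC50 by nonlinear regression.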

[17] = Selectivity index, ratio of IC50 for African green monkey Vero cells to IC50 for Trypanosoma cruzi IRHOD/CO/2008/SN3;DTU 1 amastigote forms; assay type: toxicity; conditions: read-out: Selectivity Index; in short: as §5
[18] = Selectivity index, ratio of IC50 for African green monkey Vero cells to IC50 for Trypanosoma cruzi MHOM/Pe/2011/Arequipa; DTU 5 amastigote forms; assay type: toxicity; conditions: read-out: Selectivity Index; in short: as §5
[19] = Selectivity index, ratio of IC50 for African green monkey Vero cells to IC50 for Trypanosoma cruzi TINF/CH/1956/Tulahuen;DTU 6 trypomastigote forms; assay type: toxicity; conditions: read-out: Selectivity Index; in short: as §3
[20] = Selectivity index, ratio of IC50 for African green monkey Vero cells to IC50 for Trypanosoma cruzi MHOM/Pe/2011/Arequipa;DTU 5; assay type: toxicity; conditions: read-out: Selectivity Index; in short: as §4

SMILES	IC50 (Trypanosoma cruzi [1])	IC50 (Trypanosoma cruzi [2])	IC50 (Trypanosoma cruzi [3])	IC50 (Trypanosoma cruzi [4])	IC50 (Trypanosoma cruzi [5])	Ratio (Trypanosoma cruzi [6])	selectivity ratio [7]	selectivity ratio [8]	selectivity ratio [9]	selectivity ratio [10]	IC50 (Trypanosoma cruzi [11])	selectivity ratio [12]	IC50 (Trypanosoma cruzi [13])	IC50 (Trypanosoma cruzi [14])	IC50 (Trypanosoma cruzi [15])	IC50 (Trypanosoma cruzi [16])	IC50 (Vero)	selectivity ratio [17]	selectivity ratio [18]	selectivity ratio [20]	other results
COc1ccc(C(=O)CCNc2ccc(Cl)cc2)cc1	13 µM	63 µM	16.4 µM	6 µM	9 µM	28%	2.3	3.8	5.5	8.9	38.4 µM	11.2	14.2 µM	18.7 µM	7.3 µM	26.3 µM	146 µM	24.1	19.9	7.8	selectivity ratio [19]: 10.2
COc1ccc(C(=O)CCNCCc2ccc(Cl)cc2)cc1			15.2 µM					3.7		3.5	14.6 µM			51.6 µM			53.5 µM			1	
O=C(CCN1CCN(c2ccc([N+](=O)[O-])cc2)CC1)c1ccc(O)cc1			43 µM					2.7		0.8	13 µM			24.8 µM			34.6 µM			1.4	
COc1ccc(C(=O)CCNCCc2ccc(F)cc2)cc1			20.3 µM					3.9		3.3	16.9 µM			35.6 µM			66.2 µM			1.9	
COc1ccc(C(=O)CCNc2ccc(C(F)(F)F)cc2)cc1			24.6 µM					0.4		1.3	76.1 µM			17.8 µM			32.6 µM			1.8	
O=C(CCN1CCN(c2ccc(F)cc2)CC1)c1ccc(O)cc1			13 µM					5		3.9	10.1 µM			24.4 µM			50 µM			2.1	
COc1ccc(C(=O)CCNCCc2ccc(C(F)(F)F)cc2)cc1	3.6 µM	5.5 µM	13.2 µM	4.5 µM	13.9 µM	17%	16.7	6.9	27.7	6.9	13.2 µM	25	3.5 µM	59.7 µM	9.1 µM	3.3 µM	91.1 µM	20.2	10	1.5	selectivity ratio [19]: 26.1
COc1ccc(C(=O)CCNc2ccc(F)cc2)cc1	2.1 µM	3.4 µM	14.4 µM	5.4 µM	7.1 µM	10%	39.4	5.2	20.1	9.3	25.4 µM	64.8	2.7 µM	14.8 µM	4.7 µM	6.7 µM	133 µM	24.7	27.6	9	selectivity ratio [19]: 48.8
